The source made the active and inactive calls. The rule behind the calls is not given here.
Key:
[1] = molecular target: MAP kinase p38 (Mus musculus) (UniProt P47811+O08911+Q9WUI1+Q9Z1B7); experiment: Inhibition of LPS-induced p38 MAPK phosphorylation in ICR mouse RAW264.7 cells at 10 uM preincubated for 0.5 hrs followed by LPS challenge and measured after 30 mins by immunoblotting analysis; format: cell-based
Method in brief: (§1)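 RAW 264.7 cells were pretreated with compound for 0.5 h and then stimulated with LPS for 30 min. Lysates were resolved on 10% or 12% SDS-PAGE and transferred to nitrocellulose. Membranes were blocked in TBS (pH 7.6) with 0.05% Tween 20 and 5% milk. Blots were probed for p-p38, p38, p-ERK, ERK, IκBα and GAPDH, detected with HRP secondaries and ECL.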

[2] = test system: Mus musculus; experiment: Antiinflammatory activity in C57BL/6 mouse model of LPS-induced acute lung injury assessed as reduction in total cell count in BALF at 10 mg/kg, ip administered daily for one week prior to LPS challenge and measured after 6 hrs; format: functional, organism-based
Method in brief: (§2)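 C57BL/6 mice (eight per group) received 10 mg/kg i.p. daily for one week; vehicle was 0.9% saline. They were then challenged with intratracheal LPS at 5 mg/kg and sacrificed 6 h later. Endpoints were lung wet/dry weight ratio and total and neutrophil cell counts in BALF, reported as mean ± SEM, n = 6.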

[3] = test system: RAW264.7; experiment: Cytotoxicity against ICR mouse RAW264.7 cells assessed as effect on cell proliferation at 10 uM after 24 hrs by MTT assay; format: cell-based; settings: raw264.7, 24 h
[4] = Inhibition of MAPK/NFkappaB in ICR mouse RAW264.7 cells assessed as reduction in LPS-induced TNFalpha production pretreated for 0.5 hrs followed by LPS challenge and measured after 24 hrs by ELISA; format: cell-based
[5] = test system: RAW264.7; experiment: Inhibition of MAPK/NFkappaB in ICR mouse RAW264.7 cells assessed as reduction in LPS-induced IL6 production at 10 uM pretreated for 0.5 hrs followed by LPS challenge and measured after 24 hrs by ELISA relative to control; format: cell-based
[6] = test system: Mus musculus; experiment: Antiinflammatory activity in C57BL/6 mouse model of LPS-induced acute lung injury assessed as reduction in TNF-alpha mRNA expression in lung tissue at 10 mg/kg, ip administered daily for one week prior to LPS challenge and measured after 6 hrs by TRIZOL reagent-based RT-qPCR analysis; format: functional, organism-based
Method in brief: (§3)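 Mouse ALI model with eight C57BL/6 mice per group. Compound was given at 10 mg/kg i.p. daily for one week; controls received 0.9% saline. LPS was instilled intratracheally at 5 mg/kg. Mice were euthanized with chloral hydrate 6 h later and lungs collected. Lung mRNA for each target was quantified by real-time qPCR.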

[7] = test system: RAW264.7; experiment: Inhibition of MAPK/NFkappaB signaling in ICR mouse RAW264.7 cells assessed as reduction in LPS-induced VCAM1 mRNA expression pretreated for 0.5 hrs followed by LPS challenge and measured after 40 mins by TRIZOL reagent-based RT-qPCR analysis; format: cell-based
Method in brief: (§4)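 RAW 264.7 cells were pretreated with compound for 0.5 h and then activated with LPS. Values were normalized to actin and expressed relative to the LPS group.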

[8] = test system: Mus musculus; experiment: Antiinflammatory activity in C57BL/6 mouse model of LPS-induced acute lung injury assessed as reduction in neutrophil count in BALF at 10 mg/kg, ip administered daily for one week prior to LPS challenge and measured after 6 hrs; format: functional, organism-based; method in brief: as §2
[9] = test system: Mus musculus; experiment: Antiinflammatory activity in C57BL/6 mouse model of LPS-induced acute lung injury assessed as reduction in ICAM1 mRNA expression in lung tissue at 10 mg/kg, ip administered daily for one week prior to LPS challenge and measured after 6 hrs by TRIZOL reagent-based RT-qPCR analysis; format: functional, organism-based; method in brief: as §3
[10] = Stability in pH 7.4 phosphate buffer assessed as compound decomposition measured up to 25 mins by UV-Vis spectroscopy; format: physicochemical; settings: pH 7.4, 25 min
Method in brief: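 Compound stability was followed by recording UV-visible absorption spectra in phosphate buffer at pH 7.4.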

[11] = test system: Mus musculus; experiment: Antiinflammatory activity in C57BL/6 mouse model of LPS-induced acute lung injury assessed as reduction of LY-6G neutrophil level in lung tissue at 10 mg/kg, ip administered daily for one week prior to LPS challenge and measured after 6 hrs by hematoxylin staining-based immunohistochemistry method; format: functional, organism-based
Method in brief: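 Lungs came from C57BL/6 mice dosed at 10 mg/kg i.p. daily for one week, then given intratracheal LPS 5 mg/kg and harvested at 6 h. Tissue was paraffin-embedded and cut into 5 µm sections. Antigen retrieval used microwaving in 0.01 mol/L citrate (pH 6.0), then 3% H2O2 in methanol for 30 min. Sections took LY-6G or F4/80 primary antibody overnight at 4 °C, secondary at 1:200, DAB development and hematoxylin counterstain.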

[12] = test system: RAW264.7; experiment: Inhibition of MAPK/NFkappaB signaling in ICR mouse RAW264.7 cells assessed as reduction in LPS-induced IL-6 mRNA expression pretreated for 0.5 hrs followed by LPS challenge and measured after 40 mins by TRIZOL reagent-based RT-qPCR analysis; format: cell-based; method in brief: as §4
[13] = test system: Mus musculus; experiment: Antiinflammatory activity in C57BL/6 mouse model of LPS-induced acute lung injury assessed as reduction in TNF-alpha production in BALF at 10 mg/kg, ip administered daily for one week prior to LPS challenge and measured after 6 hrs by ELISA; format: functional, organism-based
Method in brief: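 In C57BL/6 mice (eight per group), compound was dosed at 10 mg/kg i.p. once daily for a week, with a 0.9% saline vehicle control. LPS 5 mg/kg was given intratracheally and animals were euthanized with chloral hydrate after 6 h. TNF-α and IL-6 in serum and BALF were measured by ELISA. Data are mean ± SEM, n = 6.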

[14] = Inhibition of MAPK/NFkappaB in ICR mouse RAW264.7 cells assessed as reduction in LPS-induced IL6 production pretreated for 0.5 hrs followed by LPS challenge and measured after 24 hrs by ELISA; format: cell-based
[15] = test system: Mus musculus; experiment: Antiinflammatory activity in C57BL/6 mouse model of LPS-induced acute lung injury assessed as reduction in IL1beta mRNA expression in lung tissue at 10 mg/kg, ip administered daily for one week prior to LPS challenge and measured after 6 hrs by TRIZOL reagent-based RT-qPCR analysis; format: functional, organism-based; method in brief: as §3
[16] = test system: Mus musculus; experiment: Antiinflammatory activity in C57BL/6 mouse model of LPS-induced acute lung injury assessed as reduction in IL-6 mRNA expression in lung tissue at 10 mg/kg, ip administered daily for one week prior to LPS challenge and measured after 6 hrs by TRIZOL reagent-based RT-qPCR analysis; format: functional, organism-based; method in brief: as §3
[17] = molecular target: Transcription factor p65 (Mus musculus) (UniProt Q04207); experiment: Inhibition of LPS-induced NFkappaB p65 nuclear translocation in ICR mouse RAW264.7 cells preincubated for 0.5 hrs followed by LPS challenge and measured after 40 mins by DAPI staining-based immunofluorescence microscopic analysis; format: cell-based
Method in brief: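 RAW 264.7 cells were pretreated with compound for 0.5 h, then given LPS for 40 min (methods) or 45 min (legend). Cells were fixed with 4% paraformaldehyde and permeabilized in methanol. Anti-p65 (1:200) was applied overnight at 4 °C, then PE-conjugated secondary (1:200) for 2 h. Nuclei were stained with DAPI and cells viewed by fluorescence microscopy.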

[18] = test system: RAW264.7; experiment: Inhibition of LPS-induced ERK phosphorylation in ICR mouse RAW264.7 cells at 10 uM preincubated for 0.5 hrs followed by LPS challenge and measured after 30 mins by immunoblotting analysis; format: cell-based; method in brief: as §1

Transcription factor p65 (Mus musculus), sequence (Q04207 whole entry): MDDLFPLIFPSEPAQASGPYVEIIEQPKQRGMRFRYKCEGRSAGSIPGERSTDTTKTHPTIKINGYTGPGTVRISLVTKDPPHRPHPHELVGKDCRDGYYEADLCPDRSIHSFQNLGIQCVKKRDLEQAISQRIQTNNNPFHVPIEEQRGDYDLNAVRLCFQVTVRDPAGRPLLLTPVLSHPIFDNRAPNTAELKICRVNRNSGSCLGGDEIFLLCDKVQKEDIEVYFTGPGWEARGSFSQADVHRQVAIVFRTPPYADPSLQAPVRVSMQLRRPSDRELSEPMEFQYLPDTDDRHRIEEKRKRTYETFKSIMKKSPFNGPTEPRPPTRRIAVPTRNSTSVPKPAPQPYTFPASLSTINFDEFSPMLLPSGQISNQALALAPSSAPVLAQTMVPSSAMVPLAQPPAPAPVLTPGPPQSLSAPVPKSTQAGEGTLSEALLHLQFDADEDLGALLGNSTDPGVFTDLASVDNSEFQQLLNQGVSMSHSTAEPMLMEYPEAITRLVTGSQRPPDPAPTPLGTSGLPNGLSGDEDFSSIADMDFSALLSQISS

SMILES | inhibition [1] | Activity [2] | Activity [3] | IC50 [4] | inhibition [5] | Activity [6] | inhibition [7] | Activity [8] | Activity [9] | Stability [10] | Activity [11] | inhibition [12] | Activity [13] | IC50 [14] | Activity [15] | Activity [16] | inhibition [17] | inhibition [18]
COc1cc(/C=C/C(=O)N2CCC/C(=C\c3cc(OC)c(OC)c(OC)c3)C2=O)ccc1OC(C)=O | Active | Active | Non-Toxic | 2.33 µM | 99.3 to 99.7% | Active | Active | Active | Active | Stable | Active | Active | Active | 2.4 µM | Active | Active | Active | Active
COc1cc(/C=C/C(=O)N2CCC/C(=C\c3cc(OC)c(OC)c(OC)c3)C2=O)ccc1O | Active | Active | Non-Toxic | 3.69 µM | 99.3 to 99.7% | Active | Active | Active | Active | Stable | Active | Active | Active | 3.68 µM | Active | Active | Active | Active

Source: ChEMBL document CHEMBL4387702, “Design and synthesis novel di-carbonyl analogs of curcumin (DACs) act as potent anti-inflammatory agents against LPS-induced acute lung injury (ALI)” (Eur J Med Chem, 2019)
